In general, IC50 refers to the concentration that gives 50% inhibition.

We go through 36 compounds from ChEMBL document CHEMBL1133563, “Development of new hydroxamate matrix metalloproteinase inhibitors derived from functionalized 4-aminoprolines” (J Med Chem, 2000).

The target of one assay is Stromelysin-1 (Homo sapiens, UniProt P08254). Description: In vitro inhibitory activity against matrix metalloprotease -3 (stromelysin).
A further assay concerns the target Collagenase 3 (Homo sapiens, UniProt P45452). Description: In vitro inhibitory activity against human recombinant matrix metalloprotease-13 (collagenase-3).
The target in another assay is T1, Matrilysin (Homo sapiens, UniProt P09237).
T1 sequence (P09237 whole entry): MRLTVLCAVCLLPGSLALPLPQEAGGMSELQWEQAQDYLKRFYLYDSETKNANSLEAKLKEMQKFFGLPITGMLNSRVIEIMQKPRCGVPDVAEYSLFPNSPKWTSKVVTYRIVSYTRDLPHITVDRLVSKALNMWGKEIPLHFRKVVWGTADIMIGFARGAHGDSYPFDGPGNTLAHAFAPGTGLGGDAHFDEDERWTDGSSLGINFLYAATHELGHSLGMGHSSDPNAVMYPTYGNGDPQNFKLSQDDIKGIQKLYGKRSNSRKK
Description: In vitro inhibitory activity against matrix metalloprotease-7 (matrilysin, MMP-7). The gist of the method: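 Human recombinant truncated enzymes, final MMP-1 8 nM, MMP-3 16 nM, MMP-7 2 nM. Quenched-fluorescence assay with Mca-Pro-Leu-Gly-Leu-Dpa-Ala-Arg-NH₂ (4 µM) in 50 mM Tris pH 7.5, 0.2 M NaCl, 5 mM CaCl₂, 0.02% Brij-35 at 25 °C. Fluorescence (ex 328/em 393 nm) read kinetically for 30 min.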

The next assay deals with T2, Interstitial collagenase (Homo sapiens, UniProt P03956).
T2 sequence (P03956 whole entry): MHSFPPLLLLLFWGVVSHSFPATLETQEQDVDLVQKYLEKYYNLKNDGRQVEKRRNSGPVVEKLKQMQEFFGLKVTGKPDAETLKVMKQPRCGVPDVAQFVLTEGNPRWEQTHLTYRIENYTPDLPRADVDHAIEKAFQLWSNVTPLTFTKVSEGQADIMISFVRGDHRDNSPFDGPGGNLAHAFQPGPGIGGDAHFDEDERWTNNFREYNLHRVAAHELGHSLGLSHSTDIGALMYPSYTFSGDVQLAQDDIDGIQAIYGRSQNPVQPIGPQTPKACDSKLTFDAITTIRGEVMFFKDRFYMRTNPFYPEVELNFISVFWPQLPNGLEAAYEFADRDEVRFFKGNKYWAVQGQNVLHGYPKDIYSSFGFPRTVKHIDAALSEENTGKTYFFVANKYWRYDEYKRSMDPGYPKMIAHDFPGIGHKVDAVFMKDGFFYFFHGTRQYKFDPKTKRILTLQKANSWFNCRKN
Description: In vitro inhibitory activity against matrix metalloprotease -1 (collagenase-1).

For assay [1], the target named is 72 kDa type IV collagenase (Homo sapiens, UniProt P08253). Description: In vitro inhibitory activity against matrix metalloprotease -2 (gelatinase-A).
72 kDa type IV collagenase, sequence (P08253 whole entry): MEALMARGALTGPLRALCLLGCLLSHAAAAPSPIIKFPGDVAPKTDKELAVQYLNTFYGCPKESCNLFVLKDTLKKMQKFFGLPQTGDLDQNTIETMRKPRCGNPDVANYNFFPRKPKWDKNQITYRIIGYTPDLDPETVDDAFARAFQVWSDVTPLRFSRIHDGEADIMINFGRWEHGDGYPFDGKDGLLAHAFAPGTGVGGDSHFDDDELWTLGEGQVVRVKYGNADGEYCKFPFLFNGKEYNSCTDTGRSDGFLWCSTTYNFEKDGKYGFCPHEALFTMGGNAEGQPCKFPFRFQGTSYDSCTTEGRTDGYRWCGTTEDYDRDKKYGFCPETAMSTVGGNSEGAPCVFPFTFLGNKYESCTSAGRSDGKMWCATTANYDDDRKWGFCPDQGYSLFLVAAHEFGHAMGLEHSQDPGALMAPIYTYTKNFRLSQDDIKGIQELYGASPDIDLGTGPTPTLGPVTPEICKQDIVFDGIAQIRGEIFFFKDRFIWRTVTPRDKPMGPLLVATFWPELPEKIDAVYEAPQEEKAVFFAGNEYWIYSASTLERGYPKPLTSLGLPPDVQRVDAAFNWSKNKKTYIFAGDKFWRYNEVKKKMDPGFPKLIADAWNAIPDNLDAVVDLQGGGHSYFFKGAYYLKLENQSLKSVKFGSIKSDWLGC

Stromelysin-1, sequence (P08254 whole entry): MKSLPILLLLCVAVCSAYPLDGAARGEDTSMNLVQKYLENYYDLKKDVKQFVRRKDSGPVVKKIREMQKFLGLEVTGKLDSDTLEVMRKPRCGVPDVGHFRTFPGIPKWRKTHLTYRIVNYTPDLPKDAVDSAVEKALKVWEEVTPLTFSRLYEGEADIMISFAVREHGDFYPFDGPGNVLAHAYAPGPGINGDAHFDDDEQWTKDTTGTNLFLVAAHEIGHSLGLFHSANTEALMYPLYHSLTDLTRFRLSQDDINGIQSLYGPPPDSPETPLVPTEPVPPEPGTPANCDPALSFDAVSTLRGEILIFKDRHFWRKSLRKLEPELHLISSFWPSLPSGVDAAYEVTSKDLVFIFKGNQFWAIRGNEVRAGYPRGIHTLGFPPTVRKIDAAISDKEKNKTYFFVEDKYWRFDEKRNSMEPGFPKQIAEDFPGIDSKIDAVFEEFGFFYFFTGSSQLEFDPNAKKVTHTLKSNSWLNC

Take `O=C(NO)[C@H]1C[C@H](N2CCCC2)CN1S(=O)(=O)c1ccc(Oc2ccc(F)cc2)cc1`: the IC50 on Stromelysin-1 is 4 nM; at Collagenase 3, under 0.4 nM; at Matrilysin, 850 nM; against Interstitial collagenase, 20 nM.
`COc1ccc(S(=O)(=O)N2C[C@@H](NCCc3ccccc3)C[C@@H]2C(=O)NO)cc1`: the IC50 against Stromelysin-1 was determined as 57 nM; at Matrilysin, 1400 nM; at Interstitial collagenase, 560 nM.
Turning to `COc1ccc(S(=O)(=O)N2C[C@@H](N3CCCCC3)C[C@@H]2C(=O)NO)cc1`, the IC50 against Stromelysin-1 was 48 nM; at Collagenase 3, 1 nM; in assay [1], 6 nM; at Matrilysin, 7400 nM.
With `CCCCOc1ccc(S(=O)(=O)N2C[C@@H](N3CCCS3(=O)=O)C[C@@H]2C(=O)NO)cc1`, the half-inhibitory concentration (IC50) at Stromelysin-1 was 13 nM; on Collagenase 3, under 0.4 nM; against Matrilysin, 680 nM; on Interstitial collagenase, 230 nM.
Regarding `COc1ccc(S(=O)(=O)N2C[C@@H](N3CCOCC3)C[C@@H]2C(=O)NO)cc1`, the IC50 came out at 14 nM against Stromelysin-1, 6 nM in assay [1] and 220 nM on Interstitial collagenase.
In the case of `CCCCCc1ccc(S(=O)(=O)N2C[C@@H](N3CCOCC3)C[C@@H]2C(=O)NO)cc1`, the results for the IC50 against Stromelysin-1, at Collagenase 3 and against Matrilysin were 12 nM, 0.7 nM and 7400 nM, respectively.
With `COc1ccc(S(=O)(=O)N2C[C@@H](NC(=O)c3ccc(-c4ccccc4)cc3)C[C@@H]2C(=O)NO)cc1`, the half-maximal inhibitory concentration (IC50) against Stromelysin-1 was 400 nM; on Interstitial collagenase, over 1000 nM.
Consider `CCCOc1ccc(S(=O)(=O)N2C[C@@H](NC(=O)[C@H](C)O)C[C@@H]2C(=O)NO)cc1`, for which the IC50 on Stromelysin-1 was found to be 8 nM; on Collagenase 3, 1 nM; against Matrilysin, 3500 nM; on Interstitial collagenase, 140 nM.
Consider `CCCCOc1ccc(S(=O)(=O)N2C[C@@H](NC(=O)[C@@H](O)CC(C)C)C[C@@H]2C(=O)NO)cc1`, for which the IC50 on Stromelysin-1 came to 10 nM; at Collagenase 3 it was 0.9 nM; at Matrilysin, 2400 nM; against Interstitial collagenase, 440 nM.
For `CC(C)COc1ccc(S(=O)(=O)N2C[C@@H](N3C(=O)CN(C)C3=O)C[C@@H]2C(=O)NO)cc1`, in that order: 3 nM, 2.8 nM, 2300 nM and 300 nM.
For `CS(=O)(=O)N[C@H]1C[C@H](C(=O)NO)N(S(=O)(=O)c2ccc(Oc3ccncc3)cc2)C1`, in that order: 22 nM, 0.8 nM, over 10000 nM and 450 nM.
For `CCCOc1ccc(S(=O)(=O)N2C[C@@H](NC(=O)COC)C[C@@H]2C(=O)NO)cc1`, in that order: 30 nM, 3 nM, over 10000 nM and 500 nM.
For the compound `CCCOc1ccc(S(=O)(=O)N2C[C@@H](N3CCCS3(=O)=O)C[C@@H]2C(=O)NO)cc1`, the IC50 at Stromelysin-1 is 8 nM; at Collagenase 3, under 0.4 nM; against Matrilysin, 840 nM; on Interstitial collagenase it was 100 nM.
On to `COc1ccc(S(=O)(=O)N2C[C@@H](NC(=O)[C@H](C)OCc3ccccc3)C[C@@H]2C(=O)NO)cc1`, for which the values for the half-maximal inhibitory concentration (IC50) (against Stromelysin-1; in assay [1]; against Interstitial collagenase) were 7 nM, 0.3 nM and 140 nM, respectively.
For the compound `CCCCOc1ccc(S(=O)(=O)N2C[C@@H](NC(=O)COC)C[C@@H]2C(=O)NO)cc1`, the IC50 on Stromelysin-1 stood at 14 nM; on Collagenase 3, 0.7 nM; against Matrilysin, 4900 nM; against Interstitial collagenase, 1200 nM.
As to `COc1ccc(S(=O)(=O)N2C[C@@H](N(C)S(C)(=O)=O)C[C@@H]2C(=O)NO)cc1`, the IC50 on Stromelysin-1 is 6 nM; at Collagenase 3, 0.5 nM; against Matrilysin, 520 nM; on Interstitial collagenase, 19 nM.
Take `COc1ccc(S(=O)(=O)N2C[C@@H](N(Cc3cccnc3)C(=O)C(C)C)C[C@@H]2C(=O)NO)cc1`: the IC50 against Stromelysin-1 worked out at 10 nM; on Collagenase 3 it was 17 nM; in assay [1] it was 2.2 nM; against Interstitial collagenase it was 270 nM.
As to `CCCCOc1ccc(S(=O)(=O)N2C[C@@H](NC(=O)[C@@H](O)C(C)C)C[C@@H]2C(=O)NO)cc1`, the half-maximal inhibitory concentration (IC50) against Stromelysin-1 came to 8 nM; at Collagenase 3 it was 0.8 nM; at Matrilysin it was 1700 nM; against Interstitial collagenase it was 270 nM.
For `CN1CC(=O)N([C@H]2C[C@H](C(=O)NO)N(S(=O)(=O)c3ccc(Oc4ccncc4)cc3)C2)C1=O`, in that order: 11 nM, 0.7 nM, 7400 nM and 600 nM.
The matching figures for `O=C(NO)[C@H]1C[C@H](N2CCCCC2)CN1S(=O)(=O)c1ccc(Oc2ccccc2)cc1`: 8 nM, under 0.4 nM, 610 nM and 17 nM.
For `CN1CC(=O)N([C@H]2C[C@H](C(=O)NO)N(S(=O)(=O)c3ccc(Oc4ccccc4)cc3)C2)C1=O`, in that order: 6 nM, under 0.4 nM, 310 nM and 21 nM.
As for `CCOc1ccc(S(=O)(=O)N2C[C@@H](N3C(=O)CN(C)C3=O)C[C@@H]2C(=O)NO)cc1`, the IC50 against Stromelysin-1 came out at 33 nM; at Collagenase 3, 4 nM; against Matrilysin it was 7500 nM; on Interstitial collagenase it was 580 nM.
Take `COc1ccc(S(=O)(=O)N2C[C@@H](NC(=O)[C@H](Cc3ccccc3)OCc3ccccc3)C[C@@H]2C(=O)NO)cc1`: the IC50 against Stromelysin-1 amounted to 10 nM; at Collagenase 3, 2 nM; in assay [1] it was 0.2 nM; at Interstitial collagenase it was 240 nM.
Regarding `COc1ccc(S(=O)(=O)N2C[C@@H](N3CCCS3(=O)=O)C[C@@H]2C(=O)NO)cc1`, the half-inhibitory concentration (IC50) against Stromelysin-1 was 13 nM; on Collagenase 3 it was 0.4 nM; at Matrilysin, 1400 nM; at Interstitial collagenase it was 42 nM.
The matching figures for `CCCOc1ccc(S(=O)(=O)N2C[C@@H](N3C(=O)CN(C)C3=O)C[C@@H]2C(=O)NO)cc1`: 9 nM, 0.3 nM, 2600 nM and 260 nM.
For `CCCCCc1ccc(S(=O)(=O)N2C[C@@H](N3CCCCC3)C[C@@H]2C(=O)NO)cc1`, in that order: 12 nM, 0.9 nM, 9800 nM and 2000 nM.
The matching figures for `COc1ccc(S(=O)(=O)N2C[C@@H](N3CCS(=O)(=O)CC3)C[C@@H]2C(=O)NO)cc1`: 23 nM, 1 nM, 7100 nM and 300 nM.
For the compound `CCCCOc1ccc(S(=O)(=O)N2C[C@@H](NC(=O)[C@H](C)O)C[C@@H]2C(=O)NO)cc1`, the 50% inhibitory concentration (IC50) is 10 nM on Stromelysin-1, 0.9 nM on Collagenase 3, 4200 nM against Matrilysin and 1200 nM against Interstitial collagenase.
As to `CCCCOc1ccc(S(=O)(=O)N2C[C@@H](N)C[C@@H]2C(=O)NO)cc1`, the half-maximal inhibitory concentration (IC50) on Stromelysin-1 was 8 nM; against Interstitial collagenase, 380 nM.
Take `CNC(=O)N[C@H]1C[C@H](C(=O)NO)N(S(=O)(=O)c2ccc(OC)cc2)C1`: the figures for the IC50 at Stromelysin-1, on Collagenase 3 and against Interstitial collagenase were 300 nM, 27 nM and 3100 nM, respectively.
For the compound `CCCOc1ccc(S(=O)(=O)N2C[C@@H](N3CCCCC3)C[C@@H]2C(=O)NO)cc1`, the IC50 on Stromelysin-1 is 9 nM; at Collagenase 3 it was 0.4 nM; at Matrilysin, 620 nM; against Interstitial collagenase, 210 nM.
The matching figures for `COc1ccc(S(=O)(=O)N2C[C@@H](N3C(=O)CN(C)C3=O)C[C@@H]2C(=O)NO)cc1`: 8 nM, 0.5 nM, 1800 nM and 200 nM.
For `O=C(NO)[C@H]1C[C@H](N2CCOCC2)CN1S(=O)(=O)c1ccc(Oc2ccccc2)cc1`, in that order: 7 nM, under 0.4 nM, 710 nM and 19 nM.
The matching figures for `O=C(NO)[C@H]1C[C@H](N2CCCC2)CN1S(=O)(=O)c1ccc(Oc2ccccc2)cc1`: 5 nM, under 0.4 nM, 790 nM and 19 nM.
For the compound `CCCCOc1ccc(S(=O)(=O)N2C[C@@H](NS(=O)(=O)c3cn(C)cn3)C[C@@H]2C(=O)NO)cc1`, the IC50 against Stromelysin-1 came to 6 nM; at Interstitial collagenase it was 700 nM.
`CCCN[C@H]1C[C@H](C(=O)NO)N(S(=O)(=O)c2ccc(OC)cc2)C1`: the 50% inhibitory concentration (IC50) against Stromelysin-1 was 87 nM; at Collagenase 3, 5 nM; at Matrilysin it was 2200 nM.
